Compound activity from PubChem.
Hits are enriched below; roughly 4.1% of the tested compounds scored in any of these assays.
MEKK2 mut-MEK5 – signal of MEK5 binding to mutant human MEKK2 PB1 domain; bead flow cytometry, Alexa488-MEK5 binding to MEKK2 mutant; percent response, % at 10 µM; hit rate 0.35% among 290,000; in the data active means percent response above about 24%, passing the limit was not always enough
MEKK3 PB1 HTS – MEKK3-MEK5 PB1 interaction, increase or decrease | Q99759 | bead-based flow cytometry, Alexa488-MEK5 binding to MEKK3; actives lie on both sides; 0 = blocked by unlabeled MEK5, 100 = vehicle | binding response (% of control), % at 10 µM | hit rate 1.4% among 290,000 | AID 1529;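 active means binding response more than 3 SD above or below the average of its plate-row segment, actives on both sides; inconclusive means wells at one plate position flagged as instrument error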;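 further: Alexa488 bead fluorescence after subtracting the streptavidin-only scavenger bead signal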
Target sequence (Q99759 whole entry, looked up): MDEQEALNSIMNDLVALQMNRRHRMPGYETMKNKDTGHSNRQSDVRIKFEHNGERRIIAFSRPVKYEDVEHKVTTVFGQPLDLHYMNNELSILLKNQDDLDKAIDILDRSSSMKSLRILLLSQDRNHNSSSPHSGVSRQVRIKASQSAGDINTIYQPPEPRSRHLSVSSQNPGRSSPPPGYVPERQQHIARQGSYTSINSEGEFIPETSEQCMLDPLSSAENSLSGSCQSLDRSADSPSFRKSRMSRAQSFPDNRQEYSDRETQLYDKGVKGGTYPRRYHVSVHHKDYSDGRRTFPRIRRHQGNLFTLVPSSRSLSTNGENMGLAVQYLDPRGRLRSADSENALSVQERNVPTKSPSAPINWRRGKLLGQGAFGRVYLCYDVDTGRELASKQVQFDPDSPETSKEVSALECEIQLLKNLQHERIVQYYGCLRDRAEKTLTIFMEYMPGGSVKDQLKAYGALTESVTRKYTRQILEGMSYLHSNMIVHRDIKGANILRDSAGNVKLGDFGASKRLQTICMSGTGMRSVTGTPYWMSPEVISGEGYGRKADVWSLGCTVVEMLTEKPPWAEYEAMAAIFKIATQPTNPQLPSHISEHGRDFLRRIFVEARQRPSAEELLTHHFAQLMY
HCV NS3 hel inh – blocks Hepatitis C virus NS3 helicase unwinding; NS3 helicase DNA unwinding, Cy5 molecular beacon fluorescence; inhibition, % at 10.9 µM; hit rate 0.56% among 290,000;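 active means inhibition above the mean of all tested compounds plus 3 SD, set per campaign, cut at about 35% in these data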;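 further: 0% = DMSO wells and 100% = thioflavine S control wells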
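Assay system: hepatitis C virus NS3 helicase domain fragment enzyme. Also added: annealed dual-labelled DNA beacon duplex, ATP-started. Timing: 1 h reaction at 25 °C, ATP-initiated. Technique: Cy5 fluorescence at 0 and 60 min, beacon hairpin quenching. Evaluation: % inhibition of unwinding. Replication: one well per compound.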
DNA FID counter – fluorescent intercalator displacement, NS3 helicase counter-screen; DNA fluorescent intercalator displacement, fluorescence; hit rate 0.17% among 290,000; inhibition, % at 7.9 µM; in the data active means inhibition above about 37%;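 further: 0% = vehicle and 100% = reference compound; higher means more ethidium bromide displaced from hairpin DNA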
MEKK2wt PB1 HTS – raises or lowers MEK5 binding to wildtype human MEKK2 PB1 domain; binding response (% of control), % at 10 µM; Q9Y2U5; bead flow cytometry, Alexa488-MEK5 binding to MEKK2 WT; actives lie on both sides; hit rate 1.1% among 290,000; in the data active means binding response below about 67% or above about 130%; inconclusive means no clear call, values can overlap the other calls; inactive means in between
T cruzi inh – blocks replication of Trypanosoma cruzi; T. cruzi beta-gal in NIH3T3, luminescence, 90 h; AID 1885; inhibition, % (no concentration beside the values); hit rate 1.4% among 300,000;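 active means mean inhibition across valid replicates above about 55%, limit read from the data; inconclusive means mean below that limit but half or more replicates reach it; inactive means mean below it, under half of replicates reach it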;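 further: signal also drops with host cell toxicity which is not excluded here; 0% = plate median of DMSO wells and 100% = zero luminescence signal; higher percent means less beta-gal luminescence so fewer parasites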
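System: mouse NIH/3T3 fibroblasts infected with β-gal-expressing T. cruzi Tulahuen C4 / Input: NIH/3T3 cells, 5,000 per well / Buffer or medium: Low-serum DMEM with 2% FBS / Probe or stimulus: 5000 reporter trypomastigotes per well / Schedule: ≥90 h infection period, 3 h prior cell attachment / Measured by: GalScreen luminescence, 60 min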
* marks the source's active call; other numbers are inactive results; ? = inconclusive; · = no result given; [ ] = another dose, or the depositor's remark.

SMILES | MEKK2 mut-MEK5 | MEKK3 PB1 HTS | HCV NS3 hel inh | DNA FID counter | MEKK2wt PB1 HTS | T cruzi inh
Oc1ccc(CN2CCN(c3ccccc3)CC2)c2cccnc12 | 1 | 90 | 4 | 3 | 105 | 64*
COCCCN(C(=O)c1ccccc1)c1nc(-c2ccc(OC)cc2)cs1 | 0 | 105 | 5 | -27 | 104 | 28
Cc1ccc(OCC(=O)c2cc(C)n(Cc3cccs3)c2C)c([N+](=O)[O-])n1 | -5 | 89 | -3 | -11 | 92 | 19
CCOC(=O)c1cc(NC(=O)CNCC(c2ccccc2)N(C)C)cc(C(=O)OCC)c1 (stereo unspecified) | -8 | 100 | -34 | 38* | 107 | 24
COc1ccc(C(=O)NCCN2CCCC2)cc1[N+](=O)[O-] | 3 | 106 | -3 | 1 | 115 | -3
Cc1cc2nc3n(c2cc1C)CCCN3 | 6 | 93 | 6 | 3 | 98 | 67*
O=C1N(c2ccccc2)C[C@@H]2C[C@@H](c3cc4ccccc4o3)N3CCC[C@@]123 | -4 | 101 | -6 | -23 | 101 | 56*
Cc1nccn1CCCNC(=O)C1CCC(=O)N(Cc2ccccc2F)C1 (stereo unspecified) | -2 | 98 | 13 | 0 | 99 | -21
CCN(CC)S(=O)(=O)c1cccc(NC(=O)CNc2cccc(S(=O)(=O)N3CCOCC3)c2)c1 | · | · | · | · | · | 11
Cc1cc(C(=O)N/N=C/c2cccc(OC(=O)c3cccc(Br)c3)c2)n[nH]1 | 0 | 98 | -3 | -25 | 102 | ·
O=C(CN1C(=O)/C(=C/c2ccc(C(F)(F)F)cc2)Sc2ccccc21)NCCCN1CCOCC1 | 7 | 104 | -29 | 23 | 125 | 12
Cc1ccc(-c2ccc(/C=C3\SC(N4CCOCC4)=NC3=O)o2)cc1 | -2 | 103 | -7 | -23 | 88 | 66*
COc1cc(CNCCc2c[nH]c3ccccc23)cc(Cl)c1OCC(N)=O | -8 | 90 | -21 | 8 | 113 | -6
CCOC(=O)C1=C(C)NC(=O)CC1c1cc(OC)c(OC)cc1Br (stereo unspecified) | 4 | 103 | 1 | -21 | 105 | 19
Clc1cccc(N/N=C/c2ccc(N3CCOCC3)cc2)c1 | -5 | 96 | -6 | 4 | 97 | 60*
CCCCNc1cc(NC(C)=O)cc2cc(OC)c(OC)cc12 | 3 | 97 | 2 | -9 | 98 | 4
COc1ccc(/C=C(/NC(=O)c2ccco2)C(=O)N2CCCCC2)cc1 | 8 | 103 | 2 | -39 | 106 | -4
COc1cc(C(=O)Nc2ccc(S(=O)(=O)Nc3nccc(C)n3)cc2)c([N+](=O)[O-])cc1OC | 3 | 104 | 5 | -3 | 101 | -10
Cc1c(CCOC(=O)CC23CC4CC(CC(C4)C2)C3)sc[n+]1CC(=O)c1ccccc1 | 2 | 115 | -71 | 7 | 139* | 35
CCn1cc(C(=O)NCc2cccc(C(F)(F)F)c2)c(=O)c2ccc(C)nc21 | 1 | 102 | -17 | -25 | 107 | -16
CN(C)CCCN=Cc1c(O)n(Cc2ccc3c(c2)OCO3)c(=O)c2ccccc12 | 9 | 96 | -3 | 14 | 125 | 75*
CS(=O)(=O)Nc1ccc(C2=NN(S(=O)(=O)c3ccc(F)cc3)C(c3ccco3)C2)cc1 (stereo unspecified) | 18 | 99 | 1 | -15 | 3.0* | 3
CCCCC(=O)NCCNc1nc2c(c(=O)n(C)c(=O)n2C)n1Cc1ccc(F)cc1 | 1 | 104 | -4 | -19 | 101 | 12
COc1ccc(-c2cnc(SCC(=O)Nc3cc(C)on3)n2Cc2ccco2)cc1 | · | · | -2 | -26 | · | 1
CSc1c(CC(=O)Nc2ccc(F)cc2)n(Cc2ccccc2)c2ccccc12 | 21 | 104 | 10 | 4 | 101 | 30
SMILES | MEKK2 mut-MEK5 | MEKK3 PB1 HTS | HCV NS3 hel inh | DNA FID counter | MEKK2wt PB1 HTS | T cruzi inh
Cc1cc(Cl)c(OCCOCCN2CCCC(C)C2)c(Br)c1 (stereo unspecified) | -6 | 87 | -14 | 24 | 98 | 73*
Cc1ccc(N/N=C2\CS(=O)(=O)N(C)c3ccsc32)cc1 | 8 | 108 | -29 | 1 | 99 | 64*
CCC(C)(C)c1ccc(Oc2cccc(C(=O)O)c2)cc1 | 6 | 107 | 2 | -24 | 102 | 12
Cc1c(O)nc(SCC(=O)Nc2ccc3c4c(cccc24)CC3)n(-c2ccc(F)cc2)c1=O | -2 | 101 | 16 | -45 | 103 | -19
Cc1[nH]c2ccccc2c(=O)c1CN1CCCCC1 | -1 | 100 | 6 | 1 | 100 | -5
CCOc1ccc(CNC(=O)c2ccccc2NC(=O)C2=CSCCO2)cc1 | 3 | 105 | -12 | -29 | 104 | 41
CCn1cc(C(=O)NC2CCCCCC2)c(=O)c2ccc(C)nc21 | 1 | 104 | -2 | -22 | 107 | -8
CC(=O)Nc1ccc2c(c1)CN(c1cc(C)ccc1C)CO2 | 11 | 102 | 0 | -5 | 117 | -16
CC(C)C(=O)NC(NC(=O)C(C)C)c1ccc([N+](=O)[O-])cc1 | 3 | 100 | 1 | 3 | -1.0* | -3
O=C(NCCCN1CCN(Cc2ccccc2)CC1)C1CCN(c2nnc(-n3cccc3)s2)CC1 | 56* | 111 | -29 | 11 | 197* | 23
C/C(=N\N(Cc1ccccc1)c1ccccc1)c1cccnc1 | -1 | 100 | -6 | -1 | 93 | 62*
Cc1ccc([N+](=O)[O-])cc1NC(=O)CN(C1CCCCC1)S(=O)(=O)c1ccc(Cl)cc1 | 2 | 98 | -11 | 0 | 111 | 59*
COC(=O)c1sccc1NC(=O)c1ccc(C(C)C)cc1 | 8 | 105 | 7 | -12 | 104 | 1
CCOc1ccc(CCNC(=O)c2cc(-c3ccccc3)c(N3CCOCC3)s2)cc1 | · | · | · | · | · | 58*
COc1ccccc1CNC(=O)[C@H](C)NC(=O)C1CCN(C(=O)[C@@H](N)CC(C)C)CC1 | 5 | 102 | 3 | -5 | 106 | 10
Cc1cc(C)n(Cc2cccc(C(=O)N/N=C/c3cccnc3)c2)n1 | 3 | 103 | -2 | 14 | 102 | 4
O=C(NCCCO)/C(=C\c1ccco1)NC(=O)c1ccco1 | 16 | 111 | 7 | -6 | 117 | -7
Cc1ccc(N=Nc2ccc(O)c3ncccc23)cc1 | -1 | 94 | 7 | -2 | 96 | 57*
Cc1ccc(-n2ncc(Br)c(Br)c2=O)cc1 | -1 | 101 | 8 | 1 | 99 | 75*
CN(C)CCN=Cc1c(O)n(Cc2ccc3c(c2)OCO3)c(=O)c2ccccc12 | -7 | 104 | 0 | -3 | 113 | 46
CCOC(=O)CNc1nc(C(C)(C)C)nc2c1nnn2Cc1ccccc1Cl | 2 | 106 | -2 | -3 | 105 | 61*
CCn1cc(CNC(=O)c2cccc([N+](=O)[O-])c2)c(C)n1 | -4 | 93 | 11 | -5 | 95 | -6
O=C(CN(Cc1ccccc1)C(=O)c1csnn1)NCc1ccccc1 | 5 | 127 | 0 | -5 | 126 | 3
CCOC(=O)C1=C(C)N=c2s/c(=C/c3ccc(OCC(=O)O)c(OC)c3)c(=O)n2C1c1ccc(Cl)cc1 (stereo unspecified) | · | · | · | · | · | 1
